We go through 15 compounds from ChEMBL document CHEMBL1126563, “The inophyllums, novel inhibitors of HIV-1 reverse transcriptase isolated from the Malaysian tree, Calophyllum inophyllum Linn” (J Med Chem, 1993).

pIC50: −log10 of the molar value. Bounds are passed on as bounds.

Assay [1] addresses Human immunodeficiency virus type 1 reverse transcriptase (Human immunodeficiency virus 1, UniProt Q72547). Description: Inhibitory concentration against HIV-1 reverse transcriptase in scintillation proximity assay. The method, boiled down: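 Recombinant purified HIV-1 RT (2 nM) with 39 nM 50-mer RNA template annealed to biotinylated 17-mer DNA primer; 75 nM dATP, dCTP, dGTP and [3H]TTP. Buffer 50 mM Tris-HCl pH 8.0, 80 mM KCl, 10 mM MgCl2, 10 mM DTT, 0.012% CHAPS. Enzyme, template-primer and inhibitor (90 μM–0.01 nM) preincubated 15 min at 37 °C; reaction 10 min at 37 °C, EDTA stop, streptavidin scintillant beads, scintillation counting.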
(SPA uses beads or plates that emit light when radiolabelled molecules are held near them.)

The nature of assay [2]: Selectivity index is the ratio of cytotoxicity in Molt-4 cells and anti-HIV- IC50. It is filed as functional. The method, boiled down:
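Selectivity index = cytotoxicity IC50 (XTT, Molt-4, day 7) divided by anti-HIV IC50 (RT quantitation in supernatant 7 days after HIV-1 infection of Molt-4 cells).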

In assay [3] the test system is Human immunodeficiency virus 1. Briefly: Anti-HIV activity against HIV-1 in Molt-4 cells using 7-day infective assay. The format is functional, organism-based. The settings on record: Human immunodeficiency virus 1, MOLT-4, 168 h. The method, boiled down:
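Molt-4 cells (3×10^4) infected with 50 tissue culture infectious doses of HIV-1; compound added day 0, cultures refed days 1 and 4 with medium containing compound at initial concentration. On day 7 cells spun down and supernatant RT quantified by microassay; IC50 from RT quantitation.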

For assay [4], the system named is MOLT-4. Description: Tested for cytotoxicity in Molt-4 cells by XTT assay. The format is functional, cell-based. Particulars: Homo sapiens. The method, boiled down:
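Molt-4 cells plated at 3×10^4 cells/well with compound; on day 7 XTT conversion to formazan measured, with trypan blue microscopic examination also used; IC50 derived.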
On the technique in general: Formazan colour is commonly taken as a measure of viable cells.

For assay [5], the target named is Human immunodeficiency virus type 1 reverse transcriptase (Human immunodeficiency virus 1, UniProt Q72547, Y181C). Briefly: Inhibitory concentration against HIV-1 reverse transcriptase mutant (Tyr-181 to Cys). The method, boiled down:
(§1)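 Scintillation proximity assay for RNA-dependent DNA polymerase activity of recombinant purified RT. The template is a 50-mer RNA annealed at its 5'-end to a biotinylated 17-mer DNA primer. Buffer is 50 mM Tris-HCl pH 8.0 with 80 mM KCl, 10 mM MgCl2, 10 mM DTT and 0.012% CHAPS. Final levels are 2 nM RT, 39 nM template-primer, 75 nM each dATP/dCTP/dGTP/[3H]TTP, and inhibitor serially diluted over 90 μM–0.01 nM. RT, template-primer and inhibitor are preincubated 15 min at 37 °C. The reaction runs 10 min at 37 °C and is stopped with EDTA. Incorporated label is captured on streptavidin scintillant beads and counted to give IC50.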

Assay [6] deals with Human immunodeficiency virus type 1 reverse transcriptase (Human immunodeficiency virus 1, UniProt Q72547, Y181L). Briefly: Inhibitory concentration against HIV-1 reverse transcriptase mutant (Tyr-181 to Leu). The method, boiled down:
as §1

As for `CC(=O)O[C@H]1c2c(c3c(c4c(-c5ccccc5)cc(=O)oc24)OC(C)(C)C=C3)O[C@H](C)[C@H]1C`, in assay [1], the pIC50 (as a rule, −log10 of the IC50, conventionally taken in molar units) was less than 4.00.

As to `CC1[C@H](O)c2c(c3c(c4c(-c5ccccc5)cc(=O)oc24)O[C@H]2[C@@H]3C2(C)C)O[C@@H]1C` (single isomer, unassigned), in assay [1], the pIC50 is 4.15.

Compound `C[C@@H]1[C@H](C(=O)c2ccc(Br)cc2)c2c(c3c(c4c(-c5ccccc5)cc(=O)oc24)OC(C)(C)C=C3)O[C@@H]1C` had a pIC50 in assay [1] of 4.34.

`C[C@@H]1[C@@H](C)Oc2c3c(c4c(-c5ccccc5)cc(=O)oc4c2[C@@H]1O)OC(C)(C)C=C3`: in assay [2], the Selectivity index stood at 16. The pIC50 in assay [1] was 6.89; in assay [3], 5.80; in assay [4], 4.60.

Turning to `CC1=Cc2c(c3c(c4c(-c5ccccc5)cc(=O)oc24)OC(C)(C)C=C3)O[C@@H]1C`, in assay [1], the negative logarithm of the IC50 (pIC50) was 5.05.

As for `CC(C)=CCN1Cc2cc(Cl)cc3[nH]c(=S)n(c23)C[C@@H]1C`, the Selectivity index in assay [2] amounted to 100. In addition, the figures for the pIC50 in assay [1], in assay [3] and in assay [4] were 6.15, 6.72 and 4.72, respectively.

`C[C@@H]1C(=O)c2c(O)c(/C(=C\C(=O)O)c3ccccc3)c3c(c2O[C@@H]1C)C=CC(C)(C)O3` showed a negative-log IC50 (pIC50) in assay [1] of less than 4.00.

`C[C@@H]1[C@H](O)c2c(c3c(c4c(-c5ccccc5)cc(=O)oc24)OC(C)(C)C=C3)O[C@@H]1C`: the pIC50 is 4.52 in assay [1] and 4.48 in assay [4].

In assay [1], `CC(=O)O[C@@H]1c2c(c3c(c4c(-c5ccccc5)cc(=O)oc24)OC(C)(C)C=C3)O[C@H](C)[C@H]1C` gave a pIC50 of 6.14.

Turning to `C[C@H]1[C@@H](C)Oc2c3c(c4c(-c5ccccc5)cc(=O)oc4c2[C@@H]1O)OC(C)(C)C=C3`, the figures for the pIC50 in assay [1] and in assay [4] were 4.96 and 4.82, respectively.

On to `C[C@H]1[C@H](O)c2c(c3c(c4c(-c5ccccc5)cc(=O)oc24)OC(C)(C)C=C3)O[C@@H]1C`, for which, in assay [2], the Selectivity index came out at 39. In addition, the negative logarithm of the IC50 (pIC50) is 6.80 in assay [5]; 7.42 in assay [1]; 6.39 in assay [6]; 5.85 in assay [3]; 4.26 in assay [4].

Take `C[C@H]1Oc2c3c(c4c(-c5ccccc5)cc(=O)oc4c2C(=O)[C@@H]1C)OC(C)(C)C=C3`: the negative logarithm of the IC50 (pIC50) in assay [1] is 5.00; in assay [4] it was 4.74.

On to `CC1[C@H](O)c2c(c3c(c4c(-c5ccccc5)cc(=O)oc24)O[C@@H]2[C@H]3C2(C)C)O[C@@H]1C` (single isomer, unassigned), for which the negative logarithm of the IC50 (pIC50) in assay [1] is less than 4.00.

In the case of `C[C@H]1Oc2c3c(c(/C(=C\C(=O)O)c4ccccc4)c(O)c2C(=O)[C@@H]1C)OC(C)(C)C=C3`, the negative-log IC50 (pIC50) in assay [1] is less than 4.00.

Turning to `C[C@@H]1C(=O)c2c(c3c(c4c(-c5ccccc5)cc(=O)oc24)OC(C)(C)C=C3)O[C@@H]1C`, the results for the pIC50 in assay [1] and in assay [4] were 4.00 and 5.21, respectively.
